Laboratory results: ChEMBL document CHEMBL4346672, “Antimicrobial and KPC/AmpC inhibitory activity of functionalized benzosiloxaboroles” (Eur J Med Chem, 2019)
Converted amounts (≈) assume the structure as drawn. The source made the active and inactive calls. No cut-off for these calls is given here.

How the values were obtained:
Serratia marcescens = assay: Antibacterial activity against Serratia marcescens ATCC 13880 measured after 18 hrs by CLSI broth dilution method; format: functional; conditions: ATCC 13880, 18 h
Procedure, shortened: (§1)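 Broth MIC in Mueller-Hinton II broth following CLSI, compounds dissolved in DMSO. Strains subcultured twice on tryptic soy agar before testing. Growth read after 35 °C, 18 h.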

[1] = tested on: Staphylococcus epidermidis; assay: Antibacterial activity against Staphylococcus epidermidis ATCC 12228 measured after 18 hrs by CLSI broth dilution method; format: functional; conditions: ATCC 12228, 18 h; procedure, shortened: as §1
[2] = Dissociation constant, pKa1 of compound in 0.1 M NaOH by potentiometric analysis; format: physicochemical
Enterococcus faecalis = assay: Antibacterial activity against Enterococcus faecalis ATCC 29212 measured after 18 hrs by CLSI broth dilution method; format: functional; conditions: ATCC 29212, 18 h; procedure, shortened: as §1
Enterobacter cloacae [3] = assay: Antibacterial activity against Enterobacter cloacae DSM 6234 assessed as diameter of zone inhibition measured after 18 hrs by CLSI disc diffusion method; format: functional
Procedure, shortened: (§2)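 Disc diffusion on Mueller-Hinton II agar. Compounds dissolved in DMSO. Strains stored at -80 °C and subcultured twice on tryptic soy agar before testing. Inhibition zones read after 35 °C, 18 h.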

Staphylococcus aureus [4] = assay: Antibacterial activity against Staphylococcus aureus ATCC 6538P assessed as diameter of zone inhibition measured after 18 hrs by CLSI disc diffusion method; format: functional; procedure, shortened: as §2
Pseudomonas aeruginosa [5] = assay: Antibacterial activity against Pseudomonas aeruginosa ATCC 27853 measured after 18 hrs by CLSI broth dilution method; format: functional; conditions: ATCC 27853, 18 h; procedure, shortened: as §1
[6] = tested on: Stenotrophomonas maltophilia; assay: Antibacterial activity against Stenotrophomonas maltophilia ATCC 13637 assessed as diameter of zone inhibition measured after 18 hrs by CLSI disc diffusion method; format: functional; procedure, shortened: as §2
Candida albicans [7] = assay: Antifungal activity against Candida albicans ATCC 90028 assessed as decrease in fungal cell growth at 0.78 to 12.5 mg/L incubated for 24 hrs by CLSI broth dilution method; format: functional; conditions: ATCC 90028, 24 h
Procedure, shortened: (§3)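 Yeast broth dilution in RPMI 1640 with 2% glucose, compounds in DMSO. Yeasts pre-grown on Sabouraud dextrose agar. Growth read after 35 °C, 24 h.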

Pseudomonas aeruginosa [8] = assay: Antibacterial activity against Pseudomonas aeruginosa ATCC 27853 assessed as diameter of zone inhibition measured after 18 hrs by CLSI disc diffusion method; format: functional, organism-based; procedure, shortened: as §2
Saccharomyces cerevisiae [9] = assay: Antifungal activity against Saccharomyces cerevisiae ATCC 9763 assessed as decrease in fungal cell growth at 0.78 to 12.5 mg/L incubated for 24 hrs by CLSI broth dilution method; format: functional; conditions: ATCC 9763, 24 h
Procedure, shortened: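 Yeast strain subcultured on Sabouraud dextrose agar for 24–48 h at 30 °C before testing. Compounds dissolved in DMSO.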

Bacillus subtilis = assay: Antibacterial activity against Bacillus subtilis ATCC 6633 assessed as diameter of zone inhibition measured after 18 hrs by CLSI disc diffusion method; format: functional; procedure, shortened: as §2
Klebsiella pneumoniae = assay: Antibacterial activity against Klebsiella pneumoniae ATCC 13883 measured after 18 hrs by CLSI broth dilution method; format: functional; conditions: ATCC 13883, 18 h; procedure, shortened: as §1
Saccharomyces cerevisiae [10] = assay: Antifungal activity against Saccharomyces cerevisiae ATCC 9763 diameter of zone inhibition incubated for 24 hrs by CLSI disc diffusion method; format: functional
Procedure, shortened: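 Disc-diffusion run on Mueller-Hinton II agar with 2% glucose and 0.5 mg/L methylene blue, using compounds in DMSO. Yeast was precultured on Sabouraud dextrose agar (24–48 h, 30 °C). Zones read after 24 h at 35 °C.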

Burkholderia cepacia [11] = assay: Antibacterial activity against Burkholderia cepacia ATCC 25416 measured after 18 hrs by CLSI broth dilution method; format: functional; conditions: ATCC 25416, 18 h; procedure, shortened: as §1
Enterococcus faecium = assay: Antibacterial activity against Enterococcus faecium ATCC 6057 measured after 18 hrs by CLSI broth dilution method; format: functional; conditions: ATCC 6057, 18 h; procedure, shortened: as §1
[12] = tested on: Stenotrophomonas maltophilia; assay: Antibacterial activity against Stenotrophomonas maltophilia ATCC 13637 measured after 18 hrs by CLSI broth dilution method; format: functional; conditions: ATCC 13637, 18 h; procedure, shortened: as §1
Burkholderia cepacia [13] = assay: Antibacterial activity against Burkholderia cepacia ATCC 25416 assessed as diameter of zone inhibition measured after 18 hrs by CLSI disc diffusion method; format: functional; procedure, shortened: as §2
[14] = tested on: Stenotrophomonas maltophilia; assay: Antibacterial activity against Stenotrophomonas maltophilia ATCC 13637 assessed as fold reduction of MIC in presence of efflux pump inhibitor PAbetaN incubated for 18 hrs by broth microdilution method; format: functional
Procedure, shortened: (§4)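 MICs determined with and without PAβN at 50 mg/L in Mueller-Hinton broth containing 1 mM MgSO₄. 2-fold serial dilutions per CLSI. Fold change taken from the paired MICs after 35 °C, 18 h.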

[15] = tested on: Meyerozyma guilliermondii; assay: Antifungal activity against Candida guilliermondii IBA 155 assessed as diameter of zone inhibition incubated for 24 hrs by CLSI disc diffusion method; format: functional
Procedure, shortened: (§5)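 Yeast disc diffusion on Mueller-Hinton agar supplemented with 2% glucose and 0.5 mg/L methylene blue. Compounds in DMSO. Yeasts subcultured on Sabouraud dextrose agar before testing. Zones read after 35 °C, 24 h.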

Staphylococcus aureus [16] = assay: Antibacterial activity against Staphylococcus aureus ATCC 6538P measured after 18 hrs by CLSI broth dilution method; format: functional; procedure, shortened: as §1
[17] = tested on: Staphylococcus epidermidis; assay: Antibacterial activity against Staphylococcus epidermidis ATCC 12228 assessed as diameter of zone inhibition measured after 18 hrs by CLSI disc diffusion method; format: functional; procedure, shortened: as §2
Pichia kudriavzevii = assay: Antifungal activity against Candida krusei ATCC 6258 assessed as diameter of zone inhibition incubated for 24 hrs by CLSI disc diffusion method; format: functional; procedure, shortened: as §5
Candida albicans [18] = assay: Antifungal activity against Candida albicans ATCC 90028 assessed as diameter of zone inhibition incubated for 24 hrs by CLSI disc diffusion method; format: functional; procedure, shortened: as §5
Enterobacter cloacae [19] = assay: Antibacterial activity against Enterobacter cloacae DSM 6234 assessed as fold reduction of MIC in presence of efflux pump inhibitor PAbetaN incubated for 18 hrs by broth microdilution method; format: functional; procedure, shortened: as §4
Acinetobacter baumannii = assay: Antibacterial activity against Acinetobacter baumannii ATCC 19606 assessed as diameter of zone inhibition measured after 18 hrs by CLSI disc diffusion method; format: functional; procedure, shortened: as §2
Escherichia coli [20] = assay: Antibacterial activity against Escherichia coli ATCC 25922 measured after 18 hrs by CLSI broth dilution method; format: functional; conditions: ATCC 25922, 18 h; procedure, shortened: as §1
Proteus mirabilis = assay: Antibacterial activity against Proteus mirabilis ATCC 12453 measured after 18 hrs by CLSI broth dilution method; format: functional; conditions: ATCC 12453, 18 h; procedure, shortened: as §1
Escherichia coli [21] = assay: Antibacterial activity against Escherichia coli ATCC 25922 assessed as fold reduction of MIC in presence of efflux pump inhibitor PAbetaN incubated for 18 hrs by CLSI broth microdilution method; format: functional; procedure, shortened: as §4
[22] = tested on: Meyerozyma guilliermondii; assay: Antifungal activity against Candida guilliermondii IBA 155 assessed as decrease in fungal cell growth at 0.78 to 12.5 mg/L incubated for 24 hrs by CLSI broth dilution method; format: functional; conditions: IBA 155, 24 h; procedure, shortened: as §3
Escherichia coli [23] = assay: Antibacterial activity against Escherichia coli ATCC 25922 assessed as diameter of zone inhibition measured after 18 hrs by CLSI disc diffusion method; format: functional; procedure, shortened: as §2
Enterobacter cloacae [24] = assay: Antibacterial activity against Enterobacter cloacae DSM 6234 measured after 18 hrs by CLSI broth dilution method; format: functional; conditions: DSM 6234, 18 h; procedure, shortened: as §1
Candida parapsilosis = assay: Antifungal activity against Candida parapsilosis ATCC 22019 assessed as diameter of zone inhibition incubated for 24 hrs by CLSI disc diffusion method; format: functional; procedure, shortened: as §5

SMILES | MIC (Serratia marcescens) [µg/mL] | MIC [1] [µg/mL] | pKa [2] | MIC (Enterococcus faecalis) [µg/mL] | diameter of the inhibition zone (DIZ) (Enterobacter cloacae [3]) | diameter of the inhibition zone (DIZ) (Staphylococcus aureus [4]) [mm] | MIC (Pseudomonas aeruginosa [5]) [µg/mL] | diameter of the inhibition zone (DIZ) [6] | MIC (Candida albicans [7]) [µg/mL] | diameter of the inhibition zone (DIZ) (Pseudomonas aeruginosa [8]) | MIC (Saccharomyces cerevisiae [9]) [µg/mL] | diameter of the inhibition zone (DIZ) (Bacillus subtilis) [mm] | MIC (Klebsiella pneumoniae) [µg/mL] | diameter of the inhibition zone (DIZ) (Saccharomyces cerevisiae [10]) | MIC (Burkholderia cepacia [11]) [µg/mL] | MIC (Enterococcus faecium) [µg/mL] | MIC [12] [µg/mL] | diameter of the inhibition zone (DIZ) (Burkholderia cepacia [13]) | fold change (FC) [14] | diameter of the inhibition zone (DIZ) [15] | other results
C[Si]1(C)OB(O)c2ccc(F)c(F)c21 | > 400 | 50 (≈ 234 µM) | 6.1 | 100 (≈ 467 µM) | inactive | 32 | > 400 | 13 mm | 100 (≈ 467 µM) | inactive | 12.5 (≈ 58.4 µM) | 28 | > 400 | 30 mm | > 400 | 100 (≈ 467 µM) | 200 (≈ 934 µM) | inactive | 16 | 30 mm | MIC (Staphylococcus aureus [16]): 25 µg/mL (≈ 117 µM); diameter of the inhibition zone (DIZ) [17]: 33 mm; diameter of the inhibition zone (DIZ) (Pichia kudriavzevii): 17 mm; diameter of the inhibition zone (DIZ) (Candida albicans [18]): 15 mm; fold change (FC) (Enterobacter cloacae [19]): 32; diameter of the inhibition zone (DIZ) (Acinetobacter baumannii): inactive; MIC (Escherichia coli [20]): > 400 µg/mL; MIC (Proteus mirabilis): > 400 µg/mL; fold change (FC) (Escherichia coli [21]): 32; MIC [22]: 3.12 µg/mL (≈ 14.6 µM); diameter of the inhibition zone (DIZ) (Escherichia coli [23]): inactive; MIC (Enterobacter cloacae [24]): > 400 µg/mL; diameter of the inhibition zone (DIZ) (Candida parapsilosis): 11 mm
C[Si]1(C)OB(O)c2ccc(B(O)O)cc21 | > 400 | 50 (≈ 225 µM) | 7.7 | 200 (≈ 901 µM) | inactive | 14 | > 400 | 12 mm | 400 (≈ 1800 µM) | inactive | 100 (≈ 451 µM) | 19 | > 400 | inactive | > 400 | 200 (≈ 901 µM) | 400 (≈ 1800 µM) | inactive | 8 | inactive | MIC (Staphylococcus aureus [16]): 200 µg/mL (≈ 901 µM); diameter of the inhibition zone (DIZ) [17]: 32 mm; diameter of the inhibition zone (DIZ) (Pichia kudriavzevii): inactive; diameter of the inhibition zone (DIZ) (Candida albicans [18]): inactive; fold change (FC) (Enterobacter cloacae [19]): 16; diameter of the inhibition zone (DIZ) (Acinetobacter baumannii): inactive; MIC (Escherichia coli [20]): > 400 µg/mL; MIC (Proteus mirabilis): > 400 µg/mL; fold change (FC) (Escherichia coli [21]): 8; MIC [22]: > 400 µg/mL; diameter of the inhibition zone (DIZ) (Escherichia coli [23]): inactive; MIC (Enterobacter cloacae [24]): > 400 µg/mL; diameter of the inhibition zone (DIZ) (Candida parapsilosis): inactive
C[Si]1(C)OB(O)c2cc(C=O)cc(F)c21 | > 400 | 50 (≈ 223 µM) | 5.6 | 400 (≈ 1790 µM) | inactive | 22 | > 400 | inactive | 400 (≈ 1790 µM) | inactive | 200 (≈ 893 µM) | 22 | > 400 | inactive | > 400 | 200 (≈ 893 µM) | > 400 | inactive | 8 | inactive | MIC (Staphylococcus aureus [16]): 25 µg/mL (≈ 112 µM); diameter of the inhibition zone (DIZ) [17]: 31 mm; diameter of the inhibition zone (DIZ) (Pichia kudriavzevii): inactive; diameter of the inhibition zone (DIZ) (Candida albicans [18]): inactive; fold change (FC) (Enterobacter cloacae [19]): 16; diameter of the inhibition zone (DIZ) (Acinetobacter baumannii): inactive; MIC (Escherichia coli [20]): > 400 µg/mL; MIC (Proteus mirabilis): > 400 µg/mL; fold change (FC) (Escherichia coli [21]): 16; MIC [22]: > 400 µg/mL; diameter of the inhibition zone (DIZ) (Escherichia coli [23]): inactive; MIC (Enterobacter cloacae [24]): > 400 µg/mL; diameter of the inhibition zone (DIZ) (Candida parapsilosis): inactive
